Converted amounts (≈) assume the structure as drawn.
Experiments:
[1] = system: Acinetobacter lwoffii; assay: Antibacterial activity against Acinetobacter lwoffii ATCC 17925 after 24 hrs by geometric microdilution method; assay type: functional; details: ATCC 17925, 24 h
[2] = system: Escherichia coli; assay: Antibacterial activity against Escherichia coli L58058.1 expressing ANT2''-1A after 24 hrs by geometric microdilution method; assay type: functional
[3] = system: Escherichia coli; assay: microbe, parasite or virus in culture; details: ATCC 25922, 24 h
[4] = system: Acinetobacter lwoffii; assay: Antibacterial activity against Acinetobacter lwoffii AI.88-483 expressing APH3'-6A after 24 hrs by geometric microdilution method; assay type: functional
[5] = system: Pseudomonas aeruginosa; assay: Antibacterial activity against Pseudomonas aeruginosa F03 expressing AAC6'-2A after 24 hrs by geometric microdilution method; assay type: functional
[6] = system: Escherichia coli; assay: Antibacterial activity against Escherichia coli PAZ505H8101 expressing AAC6'-1B after 24 hrs by geometric microdilution method; assay type: functional
[7] = system: Pseudomonas aeruginosa; assay: Antibacterial activity against Pseudomonas aeruginosa PA22 (PT629) expressing MexXY after 24 hrs by geometric microdilution method; assay type: functional
[8] = system: Pseudomonas aeruginosa; assay: Antibacterial activity against Pseudomonas aeruginosa ATCC 27853 after 24 hrs by geometric microdilution method; assay type: functional
[9] = system: Klebsiella pneumoniae; assay: Antibacterial activity against Klebsiella pneumoniae ATCC 700603 after 24 hrs by geometric microdilution method; assay type: functional
[10] = system: Staphylococcus aureus; assay: Antibacterial activity against healthcare-acquired methicillin-resistant Staphylococcus aureus ATCC 33592 after 24 hrs by geometric microdilution method; assay type: functional
Outline: (§1)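 Broth cultures were incubated in plates at 37 °C, and growth was read as absorbance at 650 nm after 1, 4, 7 and 24 h. Ampicillin (16 mg/L) was the positive control and DMSO the negative control. Each MIC (μg/mL) is the average of at least three determinations.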

[11] = system: Staphylococcus aureus; assay: microbe, parasite or virus in culture; details: ATCC 25923, 24 h
[12] = system: Staphylococcus aureus; assay: Antibacterial activity against fluoroquinolone-resistant Staphylococcus aureus 1199B expressing NorA efflux pump after 24 hrs by geometric microdilution method; assay type: functional; outline: as §1
[13] = system: Staphylococcus aureus; assay: Antibacterial activity against Staphylococcus aureus expressing aminoglycoside-6'-N-acetyltransferase/2''-O-phosphoryltransferase after 24 hrs by geometric microdilution method; assay type: functional; outline: as §1
[14] = system: Staphylococcus aureus; assay: Antibacterial activity against Staphylococcus aureus expressing aminoglycoside-3'-O-phosphoryltransferase after 24 hrs by geometric microdilution method; assay type: functional; outline: as §1
[15] = system: Staphylococcus aureus; assay: Antibacterial activity against vancomycin-resistant Staphylococcus aureus VRS2 after 24 hrs by geometric microdilution method; assay type: functional; outline: as §1
[16] = system: Staphylococcus aureus; assay: Antibacterial activity against Staphylococcus aureus expressing aminoglycoside-[…] after 24 hrs by geometric microdilution method; assay type: functional; outline: as §1
[17] = system: Staphylococcus aureus; assay: Antibacterial activity against 14- and 15-membered macrolide-resistant Staphylococcus aureus expressing MsrA efflux pump after 24 hrs by geometric microdilution method; assay type: functional; outline: as §1

Compound	MIC [1]	MIC ([2]; L58058.1, 24 h)	MIC [3]	MIC ([4]; AI.88-483, 24 h)	MIC ([5]; F03, 24 h)	MIC ([6]; PAZ505H8101, 24 h)	MIC [7]	MIC ([8]; ATCC 27853, 24 h)	MIC ([9]; ATCC 700603, 24 h)	MIC ([10]; ATCC 33592, 24 h)	MIC [11]	MIC [12]	MIC [13]	MIC [14]	MIC ([15]; VRS2, 24 h)	MIC [16]	MIC [17]	further results
NC[C@H]1O[C@H](O[C@H]2[C@H](O)[C@@H](O[C@H]3O[C@H](CO)[C@@H](O)[C@H](N)[C@H]3O)[C@H](N)C[C@@H]2N)[C@H](N)C[C@@H]1O [TOBRAMYCIN]	0.5 µg/mL (≈ 1.07 µM)	64 µg/mL (≈ 137 µM)	0.5 µg/mL (≈ 1.07 µM)	1 µg/mL (≈ 2.14 µM)	128 µg/mL (≈ 274 µM)	32 µg/mL (≈ 68.4 µM)	1 µg/mL (≈ 2.14 µM)	0.5 µg/mL (≈ 1.07 µM)	4 µg/mL (≈ 8.56 µM)	–	–	–	–	–	–	–	–	–
CCCCO[C@@H]1[C@@H](N)[C@@H](O[C@H]2[C@H](O)[C@@H](OCCCC)[C@H](N)C[C@@H]2N)O[C@H](CN)[C@H]1OCCCC	> 128 µg/mL	> 128 µg/mL	> 128 µg/mL	> 128 µg/mL	> 128 µg/mL	> 128 µg/mL	> 128 µg/mL	> 128 µg/mL	> 128 µg/mL	> 128 µg/mL	> 128 µg/mL	> 128 µg/mL	> 128 µg/mL	> 128 µg/mL	> 128 µg/mL	> 128 µg/mL	–	–
NC[C@H]1O[C@H](O[C@H]2[C@H](O)[C@@H](OCCCc3ccc4ccccc4c3)[C@H](N)C[C@@H]2N)[C@H](N)[C@@H](OCCCc2ccc3ccccc3c2)[C@@H]1OCCCc1ccc2ccccc2c1	–	> 128 µg/mL	128 µg/mL (≈ 155 µM)	–	64 µg/mL (≈ 77.4 µM)	32 µg/mL (≈ 38.7 µM)	128 µg/mL (≈ 155 µM)	128 µg/mL (≈ 155 µM)	–	128 µg/mL (≈ 155 µM)	> 128 µg/mL	> 128 µg/mL	64 µg/mL (≈ 77.4 µM)	32 µg/mL (≈ 38.7 µM)	> 128 µg/mL	128 µg/mL (≈ 155 µM)	32 µg/mL (≈ 38.7 µM)	–
CCCCCCCCCCCCCCCCCCO[C@@H]1[C@@H](N)[C@@H](O[C@H]2[C@H](O)[C@@H](OCCCCCCCCCCCCCCCCCC)[C@H](N)C[C@@H]2N)O[C@H](CN)[C@H]1O	–	> 128 µg/mL	> 128 µg/mL	–	> 128 µg/mL	> 128 µg/mL	> 128 µg/mL	> 128 µg/mL	–	> 128 µg/mL	> 128 µg/mL	> 128 µg/mL	256 µg/mL (≈ 309 µM)	128 µg/mL (≈ 155 µM)	> 128 µg/mL	256 µg/mL (≈ 309 µM)	> 128 µg/mL	–
NCC[C@H](O)C(=O)N[C@@H]1C[C@H](N)[C@@H](O[C@H]2O[C@H](CN)[C@@H](O)[C@H](O)[C@H]2O)[C@H](O)[C@H]1O[C@H]1O[C@H](CO)[C@@H](O)[C@H](N)[C@H]1O [AMIKACIN]	0.5 µg/mL (≈ 0.854 µM)	2 µg/mL (≈ 3.42 µM)	4 µg/mL (≈ 6.83 µM)	> 128 µg/mL	4 µg/mL (≈ 6.83 µM)	64 µg/mL (≈ 109 µM)	8 µg/mL (≈ 13.7 µM)	2 µg/mL (≈ 3.42 µM)	0.5 µg/mL (≈ 0.854 µM)	–	–	–	–	–	–	–	–	–
CCCCCCCCCCCCCCCCCCO[C@@H]1[C@@H](O)[C@H](O[C@H]2O[C@H](CN)[C@@H](O)[C@H](O)[C@H]2N)[C@@H](N)C[C@H]1N	–	–	–	–	–	–	–	–	–	> 128 µg/mL	> 128 µg/mL	> 256 µg/mL	> 256 µg/mL	> 256 µg/mL	–	> 256 µg/mL	–	–
NC[C@H]1O[C@H](O[C@H]2[C@H](O)[C@@H](OCc3ccccc3)[C@H](N)C[C@@H]2N)[C@H](N)[C@@H](OCc2ccccc2)[C@@H]1OCc1ccccc1	> 128 µg/mL	> 128 µg/mL	> 128 µg/mL	> 128 µg/mL	> 128 µg/mL	> 128 µg/mL	> 128 µg/mL	> 128 µg/mL	> 128 µg/mL	> 128 µg/mL	> 128 µg/mL	> 128 µg/mL	> 128 µg/mL	> 128 µg/mL	64 µg/mL (≈ 108 µM)	> 128 µg/mL	–	–
GENTAMICIN	–	–	–	–	–	–	4 µg/mL	–	–	–	–	–	–	–	–	–	–	MIC [2]: 64 µg/mL; MIC [10]: 1 µg/mL; MIC [4]: 4 µg/mL; MIC [5]: > 128 µg/mL; MIC [6]: 1 µg/mL; MIC [8]: 1 µg/mL; MIC [15]: 32 µg/mL; MIC [9]: 8 µg/mL
N[C@H]1[C@@H](O[C@H]2[C@H](O)[C@@H](O)[C@H](N)C[C@@H]2N)O[C@H](CO)[C@@H](O)[C@@H]1O [PAROMAMINE]	–	> 128 µg/mL	> 128 µg/mL	–	> 128 µg/mL	> 128 µg/mL	> 128 µg/mL	> 128 µg/mL	–	> 128 µg/mL	32 µg/mL (≈ 99 µM)	> 128 µg/mL	> 128 µg/mL	> 128 µg/mL	> 128 µg/mL	> 128 µg/mL	> 128 µg/mL	–

Reference: ChEMBL document CHEMBL2429794, “Tuning the antibacterial activity of amphiphilic neamine derivatives and comparison to paromamine homologues” (J Med Chem, 2013)
